Reference: paper PMC10548513 (Chemical Science, 2023)
Positions of bridges follow the written chain, without caps; N, C: chain ends. Non-standard residues stand in square brackets, D forms with d. Residues, ends and D or L forms follow the SMILES beside them. No end group written: not given here. R8 = C=CCCCCCC[C@@](C)(N)C(=O)O; S5 = C=CCCC[C@](C)(N)C(=O)O

Assays:
HeLa cells [1] = assay: Peptide cytotoxicity, WST-8; type: cell-based; conditions: 24 h; for Cytotoxicity at 10 µM: peptide 10 µM; for Cytotoxicity at 30 µM: peptide 30 µM
[2] = Relative hydrophobicity by UPLC retention time; type: physicochemical; conditions: comparison among stapled peptides st4-1–6 and st7-1–6 (Table S1)
Huh-7-Luc cells = assay: RNAi assay by luciferase assay, peptide/siRNA complexes; type: cell-based, human; conditions: peptide/Luc-siRNA complex, N/P ratio 16, 48 h, n = 5
Method in brief: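 Complexes of peptide with firefly GL3 luciferase siRNA, or scrambled-sequence control siRNA, were prepared at N/P 8 or 16. They were added to Huh-7 cells stably expressing luciferase and incubated for 48 h. Silencing was measured as loss of luminescence; n = 5, mean ± standard deviation.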

HeLa cells [3] = assay: Luciferase reporter assay, transfection of pDNA with peptide/pDNA complexes; type: cell-based; conditions: N/P ratio 16, 24 h
Method in brief: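 Peptide/pDNA complexes were made with luciferase-encoding (rLuc) pDNA at an N/P charge ratio (peptide cationic residues to pDNA phosphate) of 8 or 16. They were added to HeLa cells for 24 h. Transfection was read as luminescence, given as RLU normalized to blank; n = 3, mean ± standard deviation.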

| Compound | Cytotoxicity at 10 µM (HeLa cells [1]) | Relative hydrophobicity from UPLC retention times [2] | Cytotoxicity at 30 µM (HeLa cells [1]) | Reduction of the luminescence signal (gene silencing) with Luc-siRNA (Huh-7-Luc cells) | Transfection efficiency of pDNA relative to st7-5 (HeLa cells [3]) |
| --- | --- | --- | --- | --- | --- |
| CC[C@H](C)[C@H](NC(=O)CN)C(=O)N[C@@H](CCCCN)C(=O)N[C@@H](CCCCN)C(=O)N[C@@H](Cc1ccccc1)C(=O)N[C@@H](CC(C)C)C(=O)N[C@@H](CCCCN)C(=O)N[C@]1(C)CCCCCCC=CCCC[C@@](C)(C(=O)N[C@@H](Cc2ccccc2)C(=O)N[C@@H](CCCCN)C(N)=O)NC(=O)[C@H](CCCCN)NC(=O)[C@H](C(C)C)NC(=O)[C@H](Cc2ccccc2)NC(=O)[C@H](CCCCN)NC(=O)[C@H](CCCCN)NC(=O)[C@H](C)NC1=O [st7-5] (H-GIKKFLK[R8]AKKFVK[S5]FK-NH2; staple 8-15) | did not show significant cytotoxicity | most hydrophobic | – | – | – |
| GIKKFLKSAKKFVKAFK-NH2 [Pep-1] | – | – | did not exhibit cytotoxicity | – | – |
| CC[C@H](C)[C@H](NC(=O)CN)C(=O)N[C@@H](CCCNC(=N)N)C(=O)N[C@@H](CCCNC(=N)N)C(=O)N[C@@H](Cc1ccccc1)C(=O)N[C@@H](CC(C)C)C(=O)N[C@@H](CCCNC(=N)N)C(=O)N[C@]1(C)CCCCCCC=CCCC[C@@](C)(C(=O)N[C@@H](Cc2ccccc2)C(=O)N[C@@H](CCCNC(=N)N)C(N)=O)NC(=O)[C@H](CCCNC(=N)N)NC(=O)[C@H](C(C)C)NC(=O)[C@H](Cc2ccccc2)NC(=O)[C@H](CCCNC(=N)N)NC(=O)[C@H](CCCNC(=N)N)NC(=O)[C@H](C)NC1=O [st7-5_R] (H-GIRRFLR[R8]ARRFVR[S5]FR-NH2; staple 8-15) | did not show significant cytotoxicity | – | – | ~70% | about 100 times |
| GIGKFLHSAKKFGKAFVGEIMNS-NH2 [Magainin 2, reference compound] | – | – | did not exhibit cytotoxicity | – | – |
